Compounds with a hit are over-represented: about 2.3% of the library has one in this group of screens.
Rpn11 inh: Rpn11 (PSMD14) deubiquitinase inhibitors, primary screen, biochemical, fluorescence polarization, uHTS | actives 0.59% (n = 360,000) | 26S proteasome non-ATPase regulatory subunit 14 (Homo sapiens), O00487 | human 26S proteasome, Ub4-pepOG fluorescence polarization; 20S core pre-blocked with epoxomicin | inhibition, % at 20 µM | AID 588493, 2011;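 active = inhibition at 20 µM, scaled to each plate's controls, above about 33%, limit read from the data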
SUMO1 PPI mod: modulators of SUMO1 protein-protein interactions, primary screen, biochemical, uHTS; Small ubiquitin-related modifier 1 (Homo sapiens), P63165; actives 0.33% (n = 360,000); SUMO1 binding to a labelled peptide, TR-FRET, 1 h; AID 602429, 2012; inhibition, % at 20 µM; in the data active = inhibition above about 37%
Scp1 inh: Scp-1 phosphatase inhibitors, primary screen, biochemical, colorimetric, uHTS; Recombinant Scp1, phosphopeptide, malachite green phosphate absorbance; inhibition, % at 20 µM; actives 0.88% (n = 340,000); AID 493091, 2011;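 active = inhibition above about 50% at 20 µM, limit read from the data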;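 also: plate controls were DMSO wells with enzyme for no effect and wells lacking enzyme for full effect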
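assay system = SCP-1 phosphatase catalytic domain, residues 76-261 | buffer or medium = 50 mM Tris acetate pH 5.5, 0.005% Tween-20, 10 mM MgCl2 | incubation = enzyme reaction 45 min at room temperature, colour 5 min, stabilisation 30 min | signal = Phosphate-binding colour reagent, absorbance read at 630 nm | measure = % inhibition at 20 µM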
DNMT1 block: human DNMT1 methyltransferase inhibitors, primary screen, biochemical, molecular beacon, fluorescence, HinP1I cleavage, uHTS; inhibition (reported as % activation of signal), % at 10 µM; AID 588458, 2011; actives 0.83% (n = 360,000); DNA (cytosine-5)-methyltransferase 1 (Homo sapiens), P26358; in the data active = inhibition above about 50%
LMPTP inh: LMPTP phosphatase inhibitors, primary screen, biochemical, fluorescence intensity, uHTS. AID 651560, 2012. actives 0.22% (n = 360,000). inhibition, % at 20 µM. Low molecular weight phosphotyrosine protein phosphatase (Homo sapiens), P24666. recombinant LMPTP-A, OMFP fluorogenic substrate;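 active = compounds that cut the enzyme signal by at least half of the control window in the single-dose screen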;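 also: plate controls were DMSO wells with enzyme plus substrate for no effect and substrate without enzyme for full effect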
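Test system – LMPTP-A phosphatase enzyme · Quantity – 0.625 nM LMPTP-A final · Reagent – OMFP substrate, 400 µM final · Dosing – one test concentration per compound, 20 µM, with 3% DMSO overall · Timing – 50 min enzyme reaction at room temperature, protected from light · Detection – fluorescence intensity · Controls – substrate-only low control, DMSO enzyme-plus-substrate high control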
STEP block: STEP phosphatase inhibitors, primary screen, biochemical, fluorescence intensity, uHTS | recombinant STEP, OMFP fluorogenic substrate | inhibition, % at 20 µM | actives 0.25% (n = 360,000) | AID 588621, 2011;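 active = inhibition at 20 µM, scaled per plate between control wells, above about 37%, limit read from the data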;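 also: 0% = DMSO with enzyme and substrate and 100% = substrate only without enzyme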
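Assay system: isolated STEP enzyme / Timing: 20 min at room temperature, dark / Doses: 20 µM, 1% DMSO / Technique: fluorescence intensity, excitation 480 nm, emission 540 nm / Reagent: fluorogenic phosphatase substrate OMFP at 25 µM final / Measure: percent inhibition scaled to no-enzyme and uninhibited-enzyme controls, plate-pattern corrected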
Rpn11 confirm: Rpn11 (PSMD14) deubiquitinase inhibitors, confirmation, biochemical, fluorescence polarization, single concentration | purified human 26S proteasome, Ub4-pepOG fluorescence polarization; proteasome pretreated with epoxomicin | inhibition, % at 20 µM | shares compounds with Rpn11 inh | actives 29% (n = 1,900)
MMP-2 counter: MMP-2 enzyme inhibition, confirmation, counter-screen for RPN11 inhibitor project, biochemical, fluorescence, single concentration | inhibition, % at 20 µM | shares compounds with Rpn11 inh | actives 4% (n = 1,900) | recombinant MMP-2, FRET peptide cleavage fluorescence | AID 602330, 2012;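 also: human MMP-2 activated beforehand with APMA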
Thrombin inh: bovine thrombin protease inhibition, confirmation, counter-screen for Rpn11 inhibitor project, biochemical, fluorescence polarization, single concentration; inhibition, % at 20 µM; shares compounds with Rpn11 inh; bovine thrombin cleavage of Ub4-pepOG; actives 13% (n = 1,900);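 active = mean inhibition at least 40% at 20 µM, or signal 3 deviations below plate average, so some actives read negative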;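 also: plate controls were thrombin with DMSO for no effect and buffer wells lacking thrombin for full effect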
Target sequence (P00735 whole entry, looked up): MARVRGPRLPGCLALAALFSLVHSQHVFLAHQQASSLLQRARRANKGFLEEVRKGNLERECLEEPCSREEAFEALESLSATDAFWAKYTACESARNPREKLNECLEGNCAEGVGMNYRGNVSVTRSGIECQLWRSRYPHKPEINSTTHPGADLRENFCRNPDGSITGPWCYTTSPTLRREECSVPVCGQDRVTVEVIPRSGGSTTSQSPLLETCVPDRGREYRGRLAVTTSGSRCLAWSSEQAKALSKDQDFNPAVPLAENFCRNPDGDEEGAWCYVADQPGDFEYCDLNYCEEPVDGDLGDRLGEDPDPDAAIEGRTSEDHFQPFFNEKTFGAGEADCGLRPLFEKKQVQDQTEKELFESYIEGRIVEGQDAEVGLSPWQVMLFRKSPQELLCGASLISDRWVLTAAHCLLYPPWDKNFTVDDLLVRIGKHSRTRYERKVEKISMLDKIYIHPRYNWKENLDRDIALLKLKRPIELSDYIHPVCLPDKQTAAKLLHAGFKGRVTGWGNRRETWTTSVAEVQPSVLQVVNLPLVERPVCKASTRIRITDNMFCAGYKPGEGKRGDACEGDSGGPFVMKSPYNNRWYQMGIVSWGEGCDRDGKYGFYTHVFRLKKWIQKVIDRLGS
* hit, by the source's call; nt = no result shown. Rule as the data show it, unless noted: active = inhibition above about 40%; inactive = the rest.

SMILES	Rpn11 inh	SUMO1 PPI mod	Scp1 inh	DNMT1 block	LMPTP inh	STEP block	Rpn11 confirm	MMP-2 counter	Thrombin inh
CCC(C)(C(=O)Nc1ccc2c(c1)OCCO2)N(C(C)=O)c1ccc(C(N)=O)cc1 (stereo unspecified)	51*	-3	-2	0	2	0	0	-28	2
O=S(=O)(Nc1nc2ccccc2nc1Nc1ccc2c(c1)OCO2)c1ccc(F)cc1	38*	7	-4	-15	1	-2	14	6	-17
C=CCNc1nc(NCc2ccccc2)c(C#N)c2c1CN(C)CC2	-14	8	-3	3	3	-1	nt	nt	nt
Cc1nn(CC(=O)NCCN2CCOCC2)c(=O)c2ccccc12	-4	0	0	1	0	-2	nt	nt	nt
Cc1cccc(C)c1N1CCN(C(=O)Cn2cncn2)CC1	1	30	-7	6	-2	-4	nt	nt	nt
Cc1cc(OC(C)C(=O)N2C[C@H]3C[C@@H](C2)c2cccc(=O)n2C3)c2c(C)c(C)c(=O)oc2c1 (stereo partly specified)	-8	4	-1	3	0	0	nt	nt	nt
O=C(NCCCN1CCCCCC1)c1ccc(CS(=O)(=O)Cc2ccccc2F)o1	73*	19	-38	-31	34	0	75*	-436	3
CCN(CC)CCn1c2c(c(SCC(=O)Nc3nccs3)nc1=O)CCCC2	0	5	-2	0	0	-1	nt	nt	nt
Cc1cccc(N2CCN(C(=O)c3cc(S(=O)(=O)N4CCOCC4)cn3C)CC2C)c1 (stereo unspecified)	1	1	-1	2	-1	-2	nt	nt	nt
Cc1onc(-c2c(Cl)cccc2Cl)c1COC(=O)c1ccc(Cl)cc1	-4	8	-11	-4	4	1	nt	nt	nt
CCCCCCCCCCCCCCC(O)C[N+](C)(CCO)CCO (stereo unspecified)	83*	-152	7	17	-4	8	42*	-21	-27
Cc1nnc(SCc2nc3sc4c(c3c(=O)[nH]2)CCCC4)[nH]c1=O	61*	12	-6	5	0	-1	21	-6	84*
CCOc1ccc(C(=O)c2cc3ccc(O)cc3oc2=O)cc1	5	-23	-3	-4	0	0	nt	nt	nt
CCCCC(CC)CNC(=O)C(=O)c1ccccc1NC(C)=O (stereo unspecified)	41*	1	3	0	-1	12	-12	-49	-21
Cc1cc(C)c2nc(NNC(=O)c3cc(=O)c4ccccc4o3)sc2c1	47*	-5	3	-23	3	2	34	-18	9
O=C(c1cc2nc(-c3ccccc3)cc(C(F)(F)F)n2n1)N1CCOCC1	3	-17	-2	2	0	-2	nt	nt	nt
COc1cc(/C=C2\N=C3CCCCCN3C2=O)ccc1O	152*	-40	1	-1	1	-1	88*	-27	67*
CC(=O)N=c1c(C#N)cc2c(=O)n3ccccc3nc2n1Cc1ccccc1	56*	-7	-5	40	14	7	-22	-37	-18

Assay outcomes from PubChem BioAssay.
